Consider 2 molecules from ChEMBL document CHEMBL2346664, “Synthesis, characterization and in vitro anticancer evaluation of novel 1,2,4-triazolin-3-one derivatives” (2013).

For one assay, the system named is NCI-H522. In words: Growth inhibition of human NCI-H522 cells assessed as cell growth at 10 uM after 48 hrs by sulforhodamine B assay. The format is functional. The note with it: NCI-H522, 48 h, read-out: Activity. On the technique in general: The SRB assay estimates cell density from bound dye.
For another assay, the system named is UACC-257. As to the kind of experiment: Growth inhibition of human UACC257 cells assessed as cell growth at 10 '-8 M after 48 hrs by sulforhodamine B assay. The format is functional. The following applies: UACC-257, 48 h, read-out: Activity.
The nature of assay [1]: Growth inhibition of human HCC2998 cells assessed as cell growth at 10 '-6 M after 48 hrs by sulforhodamine B assay. It counts as functional. The note with it: HCC 2998, 48 h, read-out: Activity.
Another assay deals with RPMI-8226. As to the kind of experiment: Growth inhibition of human RPMI8226 cells assessed as cell growth at 10 '-7 M after 48 hrs by sulforhodamine B assay. It counts as functional. The note with it: RPMI-8226, 48 h, read-out: Activity.
The next assay deals with OVCAR-3. In words: Growth inhibition of human OVCAR3 cells assessed as cell growth at 10 '-7 M after 48 hrs by sulforhodamine B assay. It counts as functional. The note with it: OVCAR-3, 48 h, read-out: Activity.
Assay [2] can be described thus: Growth inhibition of human HCC2998 cells assessed as cell growth at 10 '-5 M after 48 hrs by sulforhodamine B assay. The note with it: HCC 2998, 48 h, read-out: Activity. The format is functional.
Another assay concerns SNB-19. As to the kind of experiment: Growth inhibition of human SNB19 cells assessed as cell growth at 10 '-4 M after 48 hrs by sulforhodamine B assay. The note with it: SNB-19, 48 h, read-out: Activity. The format is functional.
A further assay concerns HOP-92. In words: Growth inhibition of human HOP92 cells assessed as cell growth at 10 '-6 M after 48 hrs by sulforhodamine B assay. It counts as functional. The following applies: HOP-92, 48 h, read-out: Activity.
The next assay relates to T47D. As to the kind of experiment: Growth inhibition of human T47D cells assessed as growth inhibition at 10 uM after 48 hrs by sulforhodamine B assay. The format is functional. The note with it: read-out: GI.
A further assay concerns SF-539. As to the kind of experiment: Growth inhibition of human SF539 cells assessed as growth inhibition at 10 uM after 48 hrs by sulforhodamine B assay. It counts as functional. The note with it: SF-539, 48 h, read-out: GI.
The test system of assay [3] is HCT-116. In words: Growth inhibition of human HCT116 cells assessed as cell growth at 10 '-7 M after 48 hrs by sulforhodamine B assay. The format is functional. The following applies: HCT-116, 48 h, read-out: Activity.
In another assay the test system is SK-MEL-2. In words: Growth inhibition of human SK-MEL-2 cells assessed as cell growth at 10 '-5 M after 48 hrs by sulforhodamine B assay. It counts as functional. The note with it: SK-MEL-2, 48 h, read-out: Activity.
In another assay the test system is NCI-H460. As to the kind of experiment: Growth inhibition of human NCI-H460 cells assessed as cell growth at 10 '-4 M after 48 hrs by sulforhodamine B assay. The following applies: NCI-H460, 48 h, read-out: Activity. It counts as functional.
For assay [4], the system named is BT-549. In words: Growth inhibition of human BT549 cells after 48 hrs by sulforhodamine B assay. The following applies: BT-549, 48 h. It counts as functional. The method in brief: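 NCI 60-cell-line five-dose screen at 0.01, 0.1, 1, 10 and 100 µM final. Cells were plated at 5,000–40,000/well and grown 24 h at 37 °C, 5% CO2, then exposed to drug continuously for 48 h. Adherent cells were fixed with cold TCA (10% final) and stained with SRB; absorbance read at 515 nm. GI50 is the concentration where [(Ti-Tz)/(C-Tz)]×100 = 50, with Tz plates fixed at drug addition.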

A short description of assay [5]: Growth inhibition of human EKVX cells assessed as growth inhibition at 10 uM after 48 hrs by sulforhodamine B assay. The format is functional. The note with it: read-out: GI.
In another assay the test system is MOLT-4. In words: Growth inhibition of human MOLT4 cells assessed as cell growth at 10 '-6 M after 48 hrs by sulforhodamine B assay. The format is functional. The following applies: MOLT-4, 48 h, read-out: Activity.
Assay [6] concerns BT-549. As to the kind of experiment: Growth inhibition of human BT549 cells assessed as cell growth at 10 '-5 M after 48 hrs by sulforhodamine B assay. The format is functional. The note with it: BT-549, 48 h, read-out: Activity. The method in brief: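 Percent growth at each of the five concentrations of the 48 h continuous-exposure NCI SRB screen. Drug stocks were in DMSO at 400× the top final concentration and diluted in medium with gentamicin. Growth was calculated as [(Ti-Tz)/(C-Tz)]×100 when Ti ≥ Tz, or [(Ti-Tz)/Tz]×100 when Ti < Tz. Tz plates were fixed at drug addition; untreated wells served as control. Absorbance was read at 515 nm.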

The test system of another assay is SW-620. In words: Growth inhibition of human SW620 cells assessed as cell growth at 10 '-7 M after 48 hrs by sulforhodamine B assay. The note with it: SW-620, 48 h, read-out: Activity. The format is functional.
The subject of the next assay is CCRF-CEM. In words: Growth inhibition of human CCRF-CEM cells assessed as growth inhibition at 10 uM after 48 hrs by sulforhodamine B assay. The format is functional. The following applies: read-out: GI. The method in brief:
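NCI-60 primary single-dose screen at 10^-5 M, 48 h continuous exposure. Adherent cells were fixed with cold TCA (10% final) and suspension cells with 16% final TCA, then stained with 0.4% SRB in 1% acetic acid. Bound dye was solubilized in 10 mM Tris base and read at 515 nm. Output is growth percent relative to untreated controls, and GI% is 100 minus growth percent.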

The test system of the next assay is NCI-H23. In words: Growth inhibition of human NCI-H23 cells assessed as cell growth at 10 '-4 M after 48 hrs by sulforhodamine B assay. The format is functional. The following applies: NCI-H23, 48 h, read-out: Activity.
The next assay relates to M14. In words: Growth inhibition of human M14 cells assessed as cell growth at 10 '-8 M after 48 hrs by sulforhodamine B assay. It counts as functional. The following applies: M14, 48 h, read-out: Activity.
The next assay concerns HL-60(TB). As to the kind of experiment: Growth inhibition of human HL-60(TB) cells assessed as growth inhibition at 10 uM after 48 hrs by sulforhodamine B assay. It counts as functional, cell-based. The method in brief: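 NCI DTP single high-dose primary screen at 10^-5 M across 60 human tumour lines. Growth percent of treated cells is taken relative to untreated controls: values of 0–100 indicate growth inhibition and values below 0 indicate cytotoxicity. Both growth percent and percentage growth inhibition are reported.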

Another assay concerns KM12. In words: Growth inhibition of human KM12 cells assessed as cell growth at 10 '-4 M after 48 hrs by sulforhodamine B assay. It counts as functional. The following applies: KM12, 48 h, read-out: Activity.
The test system of a further assay is SF-295. In words: Growth inhibition of human SF295 cells assessed as cell growth at 10 '-6 M after 48 hrs by sulforhodamine B assay. The format is functional. The note with it: SF-295, 48 h, read-out: Activity.
The subject of assay [7] is HCT-116. As to the kind of experiment: Growth inhibition of human HCT116 cells assessed as cell growth at 10 '-8 M after 48 hrs by sulforhodamine B assay. The format is functional. The following applies: HCT-116, 48 h, read-out: Activity.
The test system of a further assay is MDA-MB-468. As to the kind of experiment: Growth inhibition of human MDA-MB-468 cells assessed as cell growth at 10 '-5 M after 48 hrs by sulforhodamine B assay. It counts as functional. The following applies: MDA-MB-468, 48 h, read-out: Activity.
Assay [8] is described as follows: Growth inhibition of human NCI-ADR-RES cells assessed as cell growth at 10 '-7 M after 48 hrs by sulforhodamine B assay. The format is functional. The following applies: read-out: Activity.
The subject of a further assay is OVCAR-8. As to the kind of experiment: Growth inhibition of human OVCAR8 cells assessed as cell growth at 10 '-4 M after 48 hrs by sulforhodamine B assay. The format is functional. The following applies: OVCAR-8, 48 h, read-out: Activity.

Activity calls are given as the source filed them. No cut-off for these calls is given here. Where only a bound is given, the exact number is not on record here.

Take `Cc1nn(-c2ccc(Cl)cc2)c(=O)n1CCN1CCOCC1`: the growth at 10 µM with NCI-H522 is 69%.

For the molecule `Cc1cc(=O)oc2cc(OCCn3c(C)nn(-c4ccc(Cl)cc4)c3=O)ccc12`, the growth at 0.01 µM was 95% with UACC-257, 101% in the assay with M14 and 101% in the assay on HCT-116 [7]. Further, the growth at 1 µM turned out to be 76% in assay [1], 83% in the assay on HOP-92, 100% in the assay with MOLT-4 and 74% in the assay with SF-295. The growth at 0.1 µM came out at 97% with RPMI-8226; 110% in the assay on OVCAR-3; 98% with HCT-116 [3]; 98% in the assay with SW-620; 96% in [8]. In addition, the growth at 10 µM in assay [2] amounted to 29%; with SK-MEL-2, 62%; in the assay on BT-549 [6], 64%; in the assay with MDA-MB-468 it was 15%. Besides, the growth at 100 µM came to 20% in the assay with SNB-19; 8% in the assay with NCI-H460; 19% in the assay with NCI-H23; 12% in the assay with KM12; 24% with OVCAR-8. The inhibition of growth at 10 µM was 52.6% with T47D, 70.5% in the assay on SF-539, 41.3% in assay [5] and 86.6% in the assay on CCRF-CEM. This molecule also came in with a GI50 with BT-549 [4] of 1650 nM. The same molecule had a TGI in the assay with BT-549 [4] of 9940 nM. The CC50 with BT-549 [4] (read-out: LD50 (the source's name)) is more than 1000 nM. Further, the “growth inhibition (GI)” value in the assay on HL-60(TB) was “Active”.

A word on the GI50: it is the concentration that inhibits growth by half. One may read the TGI as the concentration giving total growth inhibition. A higher TGI goes with less potent growth arrest.
